The values that follow come from paper PMC10900806 (Asian Journal of Pharmaceutical Sciences, 2024).

“Also recorded” adds a separate entry of the source.

Format in all cases: cell-based
The test system of data set [1] is B16-F10 cells. The settings on record: 5 µM, 1 h.
The subject of another data set is caspase-3. In words: Caspase-3 activity assay. The settings on record: B16-F10 cells, 24 h treatment, Caspase-3 assay kit. Put shortly:
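B16-F10 cells were seeded at 5 × 10^5 per well and cultured overnight. They were then exposed to test peptides for 24 h, and caspase-3 activity was measured with a commercial caspase-3 activity kit.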

Data set [2] concerns B16-F10 cells. In words: Cell cycle assay. The settings on record: CPT 5 µM, AAM analogs 5 µM, conjugates 5 µM, 1 h at pH 5.5, then 24 h, n = 3.
In data set [3] the test system is B16-F10 cells. Nature of the data set: Endosomal escape, co-localization with LysoTracker Red. The following applies: 5 µM, pH 5.5, 15 min then further 15, 30 and 60 min, ImageJ. Put shortly:
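Cells were exposed to a FAM-labelled test peptide (5 µM) at pH 5.5 for 15 min, taken as 0 min, then incubated a further 15, 30 or 60 min. Medium was removed and lysosomes were stained with LysoTracker Red (100 nM, 30 min). After confocal imaging, co-localisation was quantified as Pearson's correlation coefficient (R).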

In data set [4] the test system is B16-F10 cells. In words: Short-term cytotoxicity, MTT, 1 h. The following applies: 1 h incubation, serum-free medium, different pH values, n = 3. Put shortly:
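B16-F10 cells were seeded at 1 × 10^4 per well and cultured overnight. They were incubated 1 h with test compounds at different pH values, and viability was assessed by MTT. Membrane-lytic reference peptides served as positive controls. Data are from three independent experiments, given as mean ± SD.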

Data set [5] deals with B16-F10 cells. In words: LDH release assay. The following applies: 1 h, pH 7.4 or 5.5, CytoTox-ONE kit, n = 3. Background: LDH in the medium is a marker of cell lysis.
Data set [6] concerns B16-F10 cells. Nature of the data set: PI uptake assay. The settings on record: 10 µM. In outline:
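B16-F10 cells (6 × 10^4) were seeded in glass-bottomed dishes and cultured overnight. End point: 1 h exposure to 10 µM test agent at pH 5.5 or 7.4, then fresh DMEM with PI (1 µg/ml) for 10 min before confocal imaging. Kinetics: 10 µM agent was added to DMEM containing PI (1 µg/ml) at pH 5.5, with images taken every 1 min for 30 min.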

The subject of another data set is erythrocyte suspension. Nature of the data set: Hemolysis assay. The settings on record: 10% (v/v) mouse erythrocytes in PBS, 1 h, 37 °C, absorbance at 450 nm. In outline: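 Heparinised whole mouse blood was centrifuged at 1,000 × g for 15 min. The pellet was washed three times with PBS and resuspended to 10% (v/v) in PBS. Suspension was mixed with test compounds for 1 h at 37 °C, then centrifuged, and supernatant absorbance was read at 450 nm. PBS defined 0% and 0.1% Triton X-100 defined 100% hemolysis.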

As for `CC[C@@]1(O)C(=O)OCc2c1cc1n(c2=O)Cc2cc3ccccc3nc2-1` [CPT, camptothecin], the “cellular uptake of CPT and peptide-CPT conjugates (blue fluorescence, confocal)” value with B16-F10 cells [1] (pH 7.4 or 5.5, near UV excitation) was “distinction of fluorescence intensity between pH 7.4 and pH 5.5 was not obvious”. In addition, in the data set with caspase-3, the caspase-3 activation result was “significantly activated caspase-3”. Besides, the cell cycle distribution entry in the data set with B16-F10 cells [2] was “significantly increased the cell proportion in the G2/M phase and decreased the cell proportion in the G0/G1 and S phases”.

With “GIGAVLHVLTTGLPALISWIHHHHQC(FAM)-NH2 [FAM-AAM-1]”, the “cellular uptake of FAM-labeled peptides, confocal microscopy” value in the data set on B16-F10 cells [1] (serum-free medium, pH 7.4 or 5.5) is “higher cellular uptake in B16-F10 cells at pH 5.5 than that at pH 7.4”. Further, in the data set on B16-F10 cells [3], the “Pearson's correlation coefficients (r) between FAM-AAM-1 and LysoTracker Red” value is “r-values became gradually low over time”.

Regarding melittin, in the data set on B16-F10 cells [4], the “short-term cytotoxicity against B16-F10 cells” value is “high cytotoxicity to B16-F10 cells, even at 1.25 µM; also recorded: no obvious pH dependence”. Also, in the data set on B16-F10 cells [5], the “LDH release (membrane-lytic activity)” value is “strong release of LDH at both pH 7.4 and 5.5”. Also, the “PI uptake (PI-positive cells, membrane-disruptive activity)” value in the data set with B16-F10 cells [6] (1 h, pH 7.4 and 5.5, PI 1 µg/ml, confocal) is “showed no obvious difference”. The “membrane-lytic behavior in time-lapse images” value in the data set with B16-F10 cells [6] (pH 5.5, PI 1 µg/ml, images every 1 min for 30 min) was “developed necrosis, including rounding, blebbing, swelling, and bursting”. Also, the hemolytic activity entry in the data set on erythrocyte suspension is reported as “extreme hemolytic activity”.
